Test results from the RNAGym collection of RNA variant scans (doi:10.1101/gad.245936.114).
This sample holds only a part of the variants without activity.

B1: tRNA (parent)
chain: CUCUCGGUAGCCAAGUUGGUUUAAGGCGCAAGACUUUAAUUUAUCACUACGAAAUCUUGAGAUCGGGCGUUCGACUCGCCCCCGGGAGAUUUUUUCCUCGAGCAA

Variants of: B1
Experiment: nonsense suppression (GFP-seq) (ratio to wild type); higher = more function; SUP4oc tRNA, yeast GFP reporter sort-seq
Procedure, shortened: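 Yeast carrying genome-integrated SUP4oc tRNA variants from a library with ~3% random mutations were grown in raffinose/galactose medium with 80 mg/L adenine. Each strain also carried a galactose-driven GFP ochre reporter and RFP. Cells were sorted into GFP/RFP bins, and each bin was Illumina-sequenced (phred ≥30). Nonsense suppression (GFPSEQ) is the bin median GFP/RFP, weighted by each variant's estimated cell share per bin, relative to wild-type SUP4oc; variants needed ≥100 reads and ≥30 cells.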

| Variant | nonsense suppression |
| --- | --- |
| CUUUCGGUAGCCAAGUUGGUAUAAGGCGCAAGACUUUAAUUUAUCACUACGAAAUCUUGAGAUCGGGCGUUCGACUCGCCCCCGGGAGAUUUUUUCCUCGAGCAA | 0.196 |
| CUUUCGGUAGCCAAGUUGGUGUAAGGCGCAAGACUUUAAUUUAUCACUACGAAAUCUUGAGAUCGGGCGUUCGACUCGCCCCCGGGAGAUUUUUUCCUCGAGCAA | 0.137 |
| CUUUCGGUAGCCAAGUUGGUUUAAGGCGCAAGACUUUAAUUUAUCACUACGAAAUCUUGAAAUCGGGCGUUCGACUCGCCCCCGGGAGAUUUUUUCCUCGAGCAA | 0.198 |
| CUUUCGGUAGCCAAGUUGGUUUAAGGCGCAAGACUUUAAUUUAUCACUACGAAAUCUUGACAUCGGGCGUUCGACUCGCCCCCGGGAGAUUUUUUCCUCGAGCAA | 0.164 |
| CUUUCGGUAGCCAAGUUGGUUUAAGGCGCAAGACUUUAAUUUAUCACUACGAAAUCUUGAGAUCGCGCGUUCGACUCGCCCCCGGGAGAUUUUUUCCUCGAGCAA | 0.0288 |
| CUUUCGGGAGCCAAGUUGGUUUAAGGCGCAAGACUUUAAUUUAUCACUACGAAAUCUGGAGAUCGGGCGUUCGACUCGCACGCGGCAGAUUUUUUCCUCGAGCAA | ≤ 0.026 |
| CUUUCGGUAGCCAAGUUGGUUCAAGGCGCAAGACUUUAAUUUAUCACUACGAAAUCUUGAGAUCGGGCGUUCGACUCGCCCCCGGGAGAUUUUUUCCUCGAGCAA | 0.304 |
| CUUUCGGUAGCCAAGUUGGUUAAAGGCGCAAGACUUUAAUUUAUCACUACGAAAUCUUGAGAUCGGGCGUUCGACUCGCCCCCGGGAGAUUUUUUCCUCGAGCAA | 0.169 |
| CUUUCGGUAGCCAAGUUGGUUUAAGGCGGAAGACUUUAAUUUAUCACUACGAAAUCUUGAGAUCGGGCGUUCGACUCGCCCCGGGGACAUUUUUUCCUCGAGCAA | 0.993 |
| CUUUCGGUAGCCAAGUUGGUUUAAGGCGCAAGACUUUAAUUUAUCACUACGAAAUCUUGAGAUCGGGCGUUCGACUCGCCCCCGGGAGCUUUUUUCCUCGAGCAA | 0.0874 |
| CUUUCGGUAACCAAGUUGGUUUAAGGCGCAAGACUUUAAUUUAUCACUACGAAAUCUUGAGAUCGGGCGUUCGACUCGCCCCCGGGAGAUUUUUUCCUCGAGCAA | 0.0262 |
| CUUUCGAUAGCCAAGUGGGUUUAAGGCGCAAGACUUUAAUUUAUCACUACGAAAUCUUGAGAUCGGGCGUUCGACUCGCCCCCGGGAGAUUUUUUCCUCGAGCAA | ≤ 0.026 |
| CUUUCGGUAGCCAAGUUGGUUUAAGGCGCAAAACUUUAAUUUAUCACUACGAAAUCUUGAGAUCGGUCCUUCGACUCGCCCCCGGGAGAUUUUUUCCUCGAGCAA | ≤ 0.026 |
| CUUUCUGUAGCCAAGUUGGUUUAAGGCGCAAGACUUUAAUUUAUCACUACGAAAUCUUGAGAUCGGGCGUUCGACUCGCCCCCGGGAGAUUUUUUCCUCGAGCAA | 0.0343 |
| CUUCCGGUCGCCAAGUUGGUUUAAGGCGCAAGACUUUAAUUUAUCACUACGAAAUCUUGAGAUCGGGCGUUCGACUCGCCCCCGGGAGAUUUUUUCCUCGAGCAA | 1.11 |
| CUUUCGGUAGCCAAGUUGGUUUAAGGCGCAAGACUUUAAUUUAUCACUACGAAAUCUCGAGAUCGGGCGUUCGACUCGCCCCCGGGAGAUUUUUUCCUCGAGCAA | 0.202 |
| CUUUCGGUAGCUAAGUUGGUUUAAGGCGCAAGACUUUAAUUUAUCACUACGAAAUCUUGAGAUCGGGCGUUCGACUCGCCCGCGGGAGAUUUUUUCCUCGAGCAA | ≤ 0.026 |
| CUUUCGGUAGCCAAGUUGGGUUAAGGCGCAAGACUUUAAUUUAUCACUACGAAAUCUUGAGAUCGGGCGUUCGACUCGCCCCCGAGAGAUUUUUUCCUCGAGCAA | 0.214 |
| CUUCCGGUAGCCAAGUUGGUUUAAGGCGCAAGACUUUAAUUUAUCACUACGAAAUCUUGAGAUCGGGCGUUCGACUCGCCCCCGGGAGAUUUUUUCCUCGAGCAA | 0.859 |
| CUUUCGGUAGCCAAGUUGGUUUAAGGCGCAAGACUUUAAUUUAUCACUACGAAAUCCUGAGAUCGGGCAUUCAACUCGCCCCCGAGAGAUUUUUUCCUCGAGCAA | ≤ 0.026 |
| CUUUUGGUAGCCAAGUUGGUUUAAGGCGCAAGACUUUAAUUUAUCACUACGAAAUCUUGAGAUCGGGCGUUCGACUCGCCCCCGGGAGAUUUUUUCCUCGAGCAA | 0.158 |
| CUUUCGGUAGCCAAGUUGGUUUAAGGCGCAAGACUUUAAUUUAUCACUACGAAAUCUUGAGAUCGGGCGUUCGACUCGCCUCCGGGAGAUUUUUUCCUCGAGCAA | 0.0941 |
| CUUUCGGUAGCCAAGUUGGUUUAAGGCGCAAGACUUUAAUUUAUCACUACGAAAUCUUGAGAUCGGGCGUUCGAUUCGCCCCCGGGAGAUUUUUUCCUCGAGCAA | 0.539 |
| CUUUCCGUUGCCGAGUUGGUUUGAGGCGCAAGACUUUAAUUUAUCACUACGAAAUCUUGGGAUCGGGCCUUCGACUCGCCCCCGGGAGAUUUUUUCCUCGAGCAA | ≤ 0.026 |
| CUUUCUGUAGCCAAGUUGGUUGAAGGCGCAAGACUUUAAUUUAUCACUACGAAAUCUUGAGAUCGGGCGUUCGACUCGCCGCCGGGAGAUUUUUUCCUCGAGCAA | ≤ 0.026 |
| CUUCGGUAGCCAAAGUAGGUUUAAGGCGCAAGACUUUAAUUUAUCACUACGAAAUCAUGAGAUCGGGCGUUCGACUCGCCCCCGGGAGAUUUUUUCCUCGAGCAA | ≤ 0.026 |
| CUUUCGGUAGCCAAGUUGGUUUAAGGCGCAAGACUUUAAUUUAUCACUACGAACUCUUGAGAUCGGGCGUUCGACUCGCCCCCGGGAGAUUUUUUCCUCGAGCAA | 0.079 |

| Variant | nonsense suppression |
| --- | --- |
| CUUUCGGUAGCCAAGUUGGUUUAAGGGGCAAGACUUUAAUUUAUCACUACGAAAUCUUGAGAUCGGGCGUUCGACUCGCCCCCGGGAGAUUUUUUCCUCGAGCAA | 0.0543 |
| CUUUCGGUAGCCAAGUUGGUUUAAGGCGCAAGACGUUAAUUUAUCACUACGAAAUCUUGAAAUCGGGCGUUCGACUCGCCCCCGGGAGAUUUUUUCCUCGAGCAA | ≤ 0.026 |
| CUUUCGGUAGCCAAGUUGGUUUAAGGCGCAAGACUUUAAUUUAUCACUACGAAAUCUUGAGAUCGGGCGUUCGACUCACCCCCGGGAGAUUUUUUCCUCGAGCAA | 0.0608 |
| CUUUCGGUAGCCAAGUUGGUUUAAGGCGCAAGACUUUAAUUUAUCACUACGAAAUCUUGAGAUCGGGCGUUCGACUGGCCCCCGGGAGAUUUUUUCCUCGAGCAA | 0.0323 |
| CUUUCGGUAGCCAAGUUGGGUUAAGGCGCAAGACUUUAAUUUAUCACUACGAAAUCUUGAGAUCGGGCGUUCGACUCGCCCCCGGGAGAUUUUUUCCUCGAGCAA | 0.194 |
| CUUUCGGGAGCCAAGUUGGUUUAAGGCGCAAGACUUUAAUUUAUCACUACGAAUUCUGGAGAUCGGGCGUUCGACUCGCCCCUGGGAGAUUUUUUCCUCGAGCAA | ≤ 0.026 |
| CUUUCGGUACCCAAGUUGGUUUUAGGCGCAAGACUUUAAUUUAUCACUACGAAAUCUUGAGAUCGGGCGUUCGACUCGCCCCGGAGAGUUUUUUUCCUCGAGCAA | ≤ 0.026 |
| CUUUCGGUAGCCAAGUUGGUUUAAGGCGCAAGACUUUAAUUUAUCACUACGAAAUCUUGAGAUCGGGCGUUCGACUCGCCCCCGAGAGAUUUUUUCCUCGAGCAA | 0.528 |
| CUUUCGGUACCCAAGUGGGUUAAACGCGCAAGACUUUAAUUUAUCACUACGAAAUCUUGAGAUCGGGCGUUCGACUCGCCCCCGGGAGAUUUUUUCCUCGAGCAA | ≤ 0.026 |
| CUUUCGGCAGCCAAGUUGGUUUAAGGCGCAAGACUUUAAUUUAUCACUACGAAAUCUUGAGAUCGGGCGUUCGACUCGCCCCCGGGAGAUUUUUUCCUCGAGCAA | 0.0916 |
| CUUUCGGUAGCCAAGUUGGAUUAAGACGCAAGACUUUAAUUUAUCACUACGAAAUCUUGAGAUCGGGCGUUCGACUCGCCCCCGGGAGAUUUUUUCCUCGAGCAA | ≤ 0.026 |
| CUUUCGGUAGCCAAGUUGGUUUAAGGCGCAAGACUUUAAUUUAUCACUACGAAAUCUUGAGAUCGGGUGUUCGACUCGCCCCCGGGAGAUUUUUUCCUCGAGCAA | 0.201 |
| CUUUCGGUAGCCAAGUUGGUCUAAGGCGCAAGACUUUAAUUUAUCACUACGAAAUCUUGAAAUCGGGCGUUCGACUCGCCCCCGGGAGAUUUUUUCCUCGAGCAA | 0.206 |
| CUUUCGGUAGCCAAGUUGGUUUAAGGCGCAAGACUUUAAUUUAUCACUACGAAAUCUUGUGAUCGGGCGUUCGACUCGCCCCCGGGAGAUUUUUUCCUCGAGCAA | 0.55 |
| CUUUCGGUAGCCAAGUUGGUUUAAGGCGCAAGAUUUUAAUUUAUCACUACGAAAUCUUGAGAUCGGGCGUUCGACUCGCCCCCGGGAGAUUUUUUCCUCGAGCAA | ≤ 0.026 |
| CUUUCGGUAGCCAAGUAGGUUUAAGGCGCAAGACUUUAAUUUAUCACUACGAAAUCUUGAGAUCGGGCGUUCGACUCGCCCCCGGGAGAUUUUUUCCUCGAGCAA | 0.194 |
| CUUUCGGUAGCCAAGUUGGUUUAAGGCGCAAGACUUUAAUUUAUCACUACGAAAUCUUGAGAUCGGGCGUUGGACUCGCCCCCGGGAGAUUUUUUCCUCGAGCAA | ≤ 0.026 |
| CUUUCGGUAGCCAAGUUGGUGUAAGGCGCAAGACUUUAAUUUAUCACUACGAAAUCUUGAGAUCGGGCGUUCGACUCGCCCCCGCGAGAUUUUUUCCUCGAGCAA | 0.417 |
| CUUUCGGUAGCCAAGUUGGUUUAAGGCGCAAGACUUUAAUUUAUCACUACGAAAUCUUGAGAUCGGGCGUUCGACUCGCCCCCGGAAGAUUUUUUCCUCGAGCAA | 1.07 |
| CUUUCGGUAGCCAAGUUGGUUUAAGGCGCAAGACUUUAAUUUAUCACUACGAAAUCUUGAGAUCGGGCGUUCGACUCCCCCCCGGGAGUUUUUUUCCUCGAGCAA | ≤ 0.026 |
| CUUUCGGUAGCCAAGUUGGUUUAAGCCACAAGACUUUAAUUUAUCACUACGAAAUCUUGAGAUCGGGCGUUCGACUCGCCCCCGGGAGAUUUUUUCCUCGAGCAA | ≤ 0.026 |
| CUUUCGGUAGCCAAGUUGGUUUAAGGCGCAAGACUUUAAUUUAUCACUACGAAAUCUUGAGAUCGGGCGUUCGACUCGCUCCCGGGAGAUUUUUUCCUCGAGCAA | 0.0737 |
| CUUUCGGUAGCCAAGAUGGUUUAAGGCGCAAGACUUUAAUUUAUCACUACGAAAUCUUGAGAUCGGGCGUUCGACUCGCCCCCGGGAGAUUUUUUCCUCGAGCAA | 0.16 |
| CUUUCGGUAGCCAAGGUGGUUUAAGGCGCAAGACUUUAAUUUAUCACUACGAAAUCUUGAGAUCGGGCGUUCGACUCGCCCCCGGGAGAUUUUUUCCUCGAGCAA | 0.22 |
| CUUUCGGUAGCCAAGUUGGUUUAAGGCGCAAGACUUUAAUUUAUCACUACGAAAUCUUGAGAUCGGGCGUUCAACUCGCCCCCGGGAGAUUUUUUCCUCGAGCAA | 0.0656 |
| CUUUCGGUAGCUAAGUUGGUUUAAGGCGCAAGACUUUAAUUUAUCACUACGAAAUCUUGAGAUCGGGCGUUCGACUCGCCCCCGGGAGAUUUUUUCCUCGAGCAA | 0.039 |
| CUUUCGGUAGCGAAGUUGGUUUAAGGCGCAAGACUUUAAUUUAUCACUACGAAAUCUUGAGAUCGGGCGUUCGACUCGCCCCCGGGAGAUUUUUUCCUCGAGCAA | ≤ 0.026 |
